Only some compounds are listed: those with a hit (about 2.5% of all), similar ones and a draw of the others.
ABHD5-PLIN5 inh: blocks binding of human ABHD5 to perilipin-5; Split G. princeps luciferase complementation, luminescence, 4 h; Q00G26+Q8WTS1; AID 602281; inhibition, % at 4 µM; hit rate 0.78% among 360,000;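 active = inhibition above the mean inhibition across every tested compound plus 3 SD, cut at about 22% in these data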;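 also: 0% = DMSO only wells and the 100% control is not disclosed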
Beta2AR agonist: activates human beta-2 adrenergic receptor causing internalization. P07550. Am2.2-beta2AR cells, FAP receptor internalization, flow cytometry. response, % (concentration not given with the values). hit rate 0.43% among 340,000. AID 504454;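 active = response above a set limit, near 3 SD of response in nonfluorescent compounds, cut at about 42% in these data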
Target sequence (P07550 whole entry, looked up): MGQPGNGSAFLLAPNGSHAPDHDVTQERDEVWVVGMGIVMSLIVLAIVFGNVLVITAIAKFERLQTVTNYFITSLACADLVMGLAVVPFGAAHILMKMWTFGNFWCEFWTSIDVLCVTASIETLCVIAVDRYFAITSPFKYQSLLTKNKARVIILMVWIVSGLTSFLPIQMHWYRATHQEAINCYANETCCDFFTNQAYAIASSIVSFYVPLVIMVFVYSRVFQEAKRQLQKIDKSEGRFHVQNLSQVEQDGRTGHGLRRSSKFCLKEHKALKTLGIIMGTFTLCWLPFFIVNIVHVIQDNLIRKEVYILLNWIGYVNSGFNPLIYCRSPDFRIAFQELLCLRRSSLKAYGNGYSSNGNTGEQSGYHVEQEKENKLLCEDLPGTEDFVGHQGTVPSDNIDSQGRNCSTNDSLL
NadD inh: NadD (S. aureus) enzyme inhibition; purified NadD enzyme, colorimetric absorbance read-out; inhibition, % at 20 µM; hit rate 0.78% among 360,000; AID 602399; in the data active = inhibition above about 26%
GRK2 inh: inhibitors of human GRK2 displacing RNA aptamer. hit rate 0.59% among 330,000. AID 488847. inhibition of aptamer binding, % at 10 µM. P25098. bead flow cytometry, FAM-aptamer displacement from GRK2;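 active = inhibition of aptamer binding above 40%, roughly 3 SD of noise, on plates passing a quality check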;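 also: median bead fluorescence of bound FAM aptamer so fluorescent compounds give negative values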
SENP1 inh: blocks the human SENP1 SUMO protease catalytic domain; Q9P0U3; recombinant SENP1 catalytic domain, CyPet-SUMO1-YPet FRET cleavage; inhibition, % at 10 µM; hit rate 0.21% among 360,000;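 active = inhibition at least 30% at 10 µM, raw YFP signal under a set limit, fluorescence ratio 0.5 to 1.5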;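 also: 0% = enzyme with DMSO and 100% = no enzyme wells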
Target sequence (Q9P0U3 419-644 limits assumed): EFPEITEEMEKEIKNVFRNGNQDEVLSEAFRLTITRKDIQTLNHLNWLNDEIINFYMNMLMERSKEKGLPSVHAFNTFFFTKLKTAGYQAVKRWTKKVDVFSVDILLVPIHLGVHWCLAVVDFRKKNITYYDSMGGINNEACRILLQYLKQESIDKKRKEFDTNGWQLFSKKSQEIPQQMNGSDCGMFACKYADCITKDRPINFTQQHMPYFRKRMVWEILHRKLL
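Controls: no-enzyme wells low, DMSO-plus-enzyme wells high control. Test system: human recombinant His6-tagged SENP1 catalytic domain enzyme. Reagent: SFCypet-SUMO1-SFYpet FRET protein substrate, 25 nM final. Doses: one dose per compound, 10 µM, 0.5% DMSO. Detection: FRET, CFP and YFP emission. Timing: 50 min reaction at room temperature.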
GRK2 inh confirm: confirmation of human GRK2 inhibitors displacing RNA aptamer | shares compounds with GRK2 inh | bead-bound GRK2, FAM-aptamer displacement, flow cytometry | hit rate 4% among 2,000 | aptamer displacement, % at 10 µM;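 active = aptamer displacement above 40%, near three times the noise of non-fluorescent compounds, on plates passing quality checks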;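 also: negative values mostly reflect intrinsic compound fluorescence rather than true enhancement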
FAM quench CP1: counter-screen for GRK2 aptamer inhibitors: fluorescent aptamer quenchers; 2,000 tested, under 10 active; shares compounds with GRK2 inh; fluorescence response (% of DMSO), % at 10 µM; Carboxyfluorescein RNA aptamer on beads, flow cytometry quenching; active compounds read low;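 active = compounds that quench the bead-bound fluorescent RNA probe, cutting fluorescence to under half of the solvent control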;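 also: counterscreen run without GRK2 so only probe quenching by compound is measured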
GRK2 confirm 2: human GRK2 inhibition confirmation, cherry pick 2; shares compounds with GRK2 inh; bead-bound GRK2, FAM-aptamer displacement, flow cytometry; inhibition of aptamer binding, % at 10 µM; 360 tested, under 10 active;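 active = inhibition of aptamer binding above 40%, about triple the noise seen with nonglowing compounds, on plates passing quality control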;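 also: negative values mostly come from compounds that fluoresce themselves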
FAM quench SP: quenches fluorescent RNA aptamer, GRK2 hit artifact | 360 tested, under 10 active | shares compounds with GRK2 inh | fluorescence response vs DMSO, % at 10 µM | carboxyfluorescein RNA aptamer beads, flow cytometry quenching; active compounds read low;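 active = response vs DMSO under 50%, meaning signal dropped by over half, treated as fluorescence quencher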;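 also: labelled aptamer on streptavidin beads without GRK2 as a quench counter-screen; 100% = bead fluorescence of DMSO wells and lower means quenching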
Beta2AR ag CP1: agonists of human beta-2 adrenergic receptor; shares compounds with Beta2AR agonist; Am2.2-beta2AR cells, FAP surface receptor, flow cytometry; active compounds read low; percent response (surface receptor), % at 10 µM; hit rate 25% among 1,100;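 active = surface receptor percent response at or below 58%, roughly 3 SD from nonfluorescent compounds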
FAP fluor counter: fluorescence artifact in beta-2AR agonist FAP counterscreen; shares compounds with Beta2AR agonist; Am2.2 cells, FAP fluorogen flow cytometry; active compounds read low; calls only at 10 µM; 1,100 tested, under 10 active; AID 588765;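 active = percent response below a set limit in fluorescence channel 1 and below 50% in channel 8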
NadD inh conf: NadD (S. aureus) inhibition, single concentration confirmation; shares compounds with NadD inh; purified S. aureus NadD, colorimetric enzyme assay; inhibition, % at 20 µM; hit rate 13% among 2,000; AID 624309; in the data active = inhibition mostly above about 42%, no sharp cut-off; inactive = mostly below about 42%
SENP1 conf: confirmation of human SENP1 SUMO protease inhibitors. shares compounds with SENP1 inh. recombinant SENP1, CyPet-SUMO1-YPet FRET cleavage. inhibition, % at 10 µM. AID 651678. hit rate 34% among 520; in the data active = inhibition mostly above about 35%, no sharp cut-off; inactive = mostly below about 32%;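 also: 0% = enzyme with DMSO and 100% = no enzyme control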
SENP1 kin conf: SENP1 (human) inhibition, kinetic confirmation | shares compounds with SENP1 inh | recombinant SENP1, CyPet-SUMO1-YPet FRET kinetic cleavage | inhibition, % at 10 µM | hit rate 26% among 520; in the data active = inhibition mostly above about 32%, no sharp cut-off; inactive = mostly below about 29%;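 also: 0% = DMSO with enzyme and 100% = no enzyme substrate only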
Numbers without * were called inactive; i = inactive; . = not tested or not shown.

SMILES	ABHD5-PLIN5 inh	Beta2AR agonist	NadD inh	GRK2 inh	SENP1 inh	Beta2AR ag CP1	FAP fluor counter	others
CC(=O)Oc1ccc(C(=O)[C@H]2[C@H]3C(=O)N(c4cccc5ccccc45)C(=O)[C@H]3[C@@H]3C=CC=NN32)cc1	3	8	45*	73*	2	.	.	GRK2 confirm 2=8;FAM quench SP=101;NadD inh conf=24
COc1ccc(C(=O)CC(Nc2ccc([N+](=O)[O-])cc2)c2ccc(OC)cc2)cc1 (centres undefined)	-2	5	3	1	-4	.	.
COc1ccc(-c2cc(C(=O)NCc3ccc(Cl)cc3)no2)cc1OC	7	15	-4	38	4	.	.	GRK2 inh confirm=0;FAM quench CP1=192
Cn1c2ccccc2c2cc(C(=O)OCC(=O)N3CC(=O)Nc4ccccc43)sc21	-2	6	24	40	35*	.	.	GRK2 inh confirm=4;FAM quench CP1=105;SENP1 conf=15;SENP1 kin conf=28
COc1ccccc1CNC(=O)COC(=O)c1cc(-c2ccco2)nc2ccccc12	5	0	46*	49*	3	.	.	GRK2 inh confirm=34;FAM quench CP1=97;NadD inh conf=39
N#Cc1ccccc1S(=O)(=O)N1CCN(C(=O)C2COc3ccccc3O2)CC1 (centres undefined)	0	2	-5	0	0	.	.
COc1ccc(C2C3C=CCC(c4cccc(-c5ccc(C)cc5)c4)C3C(=O)N2Cc2ccccc2)cc1Cl (centres undefined)	2	1	36*	3	-2	.	.	GRK2 inh confirm=-3;FAM quench CP1=97;NadD inh conf=12
O=C(CSc1nnc(N2CCCC2)n1-c1ccccc1Cl)N1CCN(c2ccccn2)CC1	-3	0	-2	4	0	.	.
COC(=O)c1ccc2nc(-c3ccc(C)cc3)c(CC3CCCCC3)n2c1	4	.	5	.	-21	.	.
O=C(O)c1cc([N+](=O)[O-])ccc1Nc1ccccc1	6	2	1	0	0	.	.
Cc1nc(NC(=O)CSc2nnc(-c3ccccc3)c(-c3ccccc3)n2)c(Cl)cc1Cl	-4	48*	5	5	4	73	i
COc1cc2nc(N3CCNCC3)nc(N)c2cc1OC	6	61*	34*	15	2	51*	i	NadD inh conf=19
O=C(CCc1n[nH]c(=O)[nH]c1=O)N1CCCCC1	-4	-3	-2	30	2	.	.	GRK2 inh confirm=1;FAM quench CP1=100
CCOC(=O)C1(Cc2ccccc2)CCCN(C(=O)c2cnn(CC)c2)C1 (centres undefined)	0	-7	-11	1	4	.	.
CCc1nnc(NC(=O)c2cc(-c3ccco3)nc3ccccc23)s1	0	-1	81*	0	14	.	.	GRK2 inh confirm=-1;FAM quench CP1=97;NadD inh conf=44
Cc1ccc(SCc2[nH]nc3c2C2(C(=O)Nc4ccc([N+](=O)[O-])cc42)C(C#N)=C(N)O3)cc1 (centres undefined)	8	84*	-5	0	2	113	i
O=C(Nc1ccc(S(=O)(=O)Nc2nccs2)cc1)c1cc(-c2ccccc2Cl)nc2ccccc12	4	-1	67*	1	2	.	.	GRK2 inh confirm=2;FAM quench CP1=108;NadD inh conf=65*
CCOc1ccccc1C(=O)NCC(=O)NNC(=O)CN(C)S(=O)(=O)c1ccc(Cl)cc1	-2	4	7	0	2	.	.
O=[N+]([O-])c1cc(S(=O)(=O)N2CCCCCC2)ccc1Cl	-4	48*	-2	.	1	90	i
NC(=O)CC(NC(=O)c1ccccc1)c1ccc(NCCCN2CCCC2=O)c([N+](=O)[O-])c1 (centres undefined)	-6	90*	-5	0	2	36*	i
O=C(COC(=O)C1CC2CCCC(C1)C2=O)Nc1cccc(F)c1 (centres undefined)	4	-7	2	0	1	.	.
COc1cc(CCCN2CCNC[C@@H]2Cc2ccc(O)cc2)cc(OC)c1OC	-4	2	-8	0	1	.	.
CCOC(=O)Cn1nc(C)n(-c2ccc(C(C)(C)C)cc2)c1=O	4	51*	3	0	0	109	i
O=C(Nc1ccc2oc(-c3ccccc3F)nc2c1)c1ccccc1F	5	14	-4	0	0	110	i
Cc1ccc(-n2c3nc(=O)[nH]c(=O)c-3cc3cc([N+](=O)[O-])ccc32)cc1	-4	51*	6	5	-31	108	i
SMILES	ABHD5-PLIN5 inh	Beta2AR agonist	NadD inh	GRK2 inh	SENP1 inh	Beta2AR ag CP1	FAP fluor counter	others
O=C(NCC(F)(F)F)c1ccc(S(=O)(=O)Nc2ccccc2N2CCCC2)cc1	-7	4	40*	89*	30*	.	.	GRK2 inh confirm=21;FAM quench CP1=117;NadD inh conf=11;SENP1 conf=-2;SENP1 kin conf=-7
O=C(Cn1nc(-c2ccccc2)ccc1=O)Nc1ccc(NC(=O)c2ccccn2)cc1	-1	125*	9	0	1	26*	i
Cc1ccccc1N=C/C=C1/C=C(c2ccccc2)OC(C)(C)O1	5	43*	7	0	-26	85	i
CCc1ccc(OC(=O)Cc2ccc(OC)c(S(=O)(=O)N3CCOCC3)c2)cc1	3	4	-5	0	2	.	.
C[C@@H]1[C@H](O)C[C@@]23COC(=O)C2=CCC[C@@H]3[C@@]1(C)CC/C(=C/CO)CO	2	-9	6	1	4	.	.
Oc1ccc(-c2nc3ccccc3s2)c(O)c1	-3	-17	-2	0	-7	.	.
COc1ccc(N2C(=O)CSC2c2ccc(F)cc2)cc1 (centres undefined)	9	-4	-1	3	1	.	.
COc1c(/C=C2\SC(=Nc3ccccc3Cl)NC2=O)cccc1[N+](=O)[O-]	0	7	9	7	1	.	.
